ChEMBL document CHEMBL5247578, “Effective synthesis of benzimidazoles-imidazo[1,2-a]pyrazine conjugates: A comparative study of mono-and bis-benzimidazoles for antitumor activity” (Eur J Med Chem, 2019)

What was measured:
[1] = test system: NCI-H226; test: Antiproliferative activity against human NCI-H226 cells assessed as cell growth inhibition at 10 uM incubated for 48 hrs by sulforhodamine B assay relative to control; type: functional
Summary of the method: (§1)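 NCI-60 single-dose screen at 10^-5 M. Cells grown in RPMI 1640 with 5% FBS and 2 mM L-glutamine, plated at 5,000–40,000 cells/well, and preincubated 24 h. Drug (DMSO stock) added and incubated 48 h at 37 °C, 5% CO2. Adherent cells fixed with cold TCA, stained with 0.4% SRB in 1% acetic acid, dye solubilized in 10 mM trizma base, A515 read. Percent growth taken against time-zero and untreated control.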

[2] = test system: HCT-116; test: Antiproliferative activity against human HCT-116 cells assessed as cell growth inhibition at 10 uM incubated for 48 hrs by sulforhodamine B assay relative to control; type: functional
Summary of the method: (§2)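 NCI-60 one-dose prescreen at 10^-5 M. Cells grown in RPMI 1640 with 5% FBS and 2 mM glutamine, preincubated 24 h, then exposed 48 h at 37 °C. Adherent lines TCA-fixed, SRB-stained, A515 read. Growth percent relative to time-zero and control; negative values mean cell kill.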

[3] = test system: RPMI-8226; test: Antiproliferative activity against human RPMI-8226 cells assessed as cell growth inhibition at 10 uM incubated for 48 hrs by sulforhodamine B assay relative to control; type: functional; summary of the method: as §1
[4] = test system: MOLT-4; test: Antiproliferative activity against human MOLT-4 cells assessed as cell growth inhibition at 10 uM incubated for 48 hrs by sulforhodamine B assay relative to control; type: functional; summary of the method: as §1
[5] = test system: NCI-H460; test: Antiproliferative activity against human NCI-H460 cells assessed as cell growth inhibition at 10 uM incubated for 48 hrs by sulforhodamine B assay relative to control; type: functional; summary of the method: as §1
[6] = test system: BT-549; test: Antiproliferative activity against human BT-549 cells assessed as cell growth inhibition at 10 uM incubated for 48 hrs by sulforhodamine B assay relative to control; type: functional
Summary of the method: (§3)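 Single-dose NCI-60 prescreen at 10^-5 M. Cells in RPMI 1640 with 5% FBS and 2 mM L-glutamine, seeded 5,000–40,000 cells/well with 24 h preincubation, then drug exposure for 48 h at 37 °C under 5% CO2. Growth read by SRB staining of TCA-fixed cells at 515 nm against time-zero and untreated controls. Negative growth values denote cell kill.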

[7] = n-Octanol/phosphate buffer partition coefficient, logP of the compound at pH 7.4 incubated for 85 mins by shake-flask method; type: physicochemical
Summary of the method: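 Octanol–water partition by shake-flask: n-octanol with 0.15 M phosphate buffer pH 7.4 at 10:1 volumes. Buffer-phase absorbance read before mixing, then shaken 50 min and centrifuged at 2500 rpm for 35 min. Buffer absorbance read again; P = (Ai−Af)/Af × Vw/Vo.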

[8] = test system: MDA-MB-231; test: Antiproliferative activity against human MDA-MB-231 cells assessed as cell growth inhibition at 10 uM incubated for 48 hrs by sulforhodamine B assay relative to control; type: functional; summary of the method: as §1
[9] = test system: SNB-75; test: Antiproliferative activity against human SNB-75 cells assessed as cell growth inhibition at 10 uM incubated for 48 hrs by sulforhodamine B assay relative to control; type: functional; summary of the method: as §1
[10] = test system: KM12; test: Antiproliferative activity against human KM12 cells assessed as cell growth inhibition at 10 uM incubated for 48 hrs by sulforhodamine B assay relative to control; type: functional; summary of the method: as §1
[11] = test system: T47D; test: Antiproliferative activity against human T47D cells assessed as cell growth inhibition at 10 uM incubated for 48 hrs by sulforhodamine B assay relative to control; type: functional; summary of the method: as §1
[12] = test system: NCI-H522; test: Antiproliferative activity against human NCI-H522 cells assessed as cell growth inhibition at 10 uM incubated for 48 hrs by sulforhodamine B assay relative to control; type: functional; summary of the method: as §1
[13] = test system: A498; test: Antiproliferative activity against human A498 cells assessed as cell growth inhibition at 10 uM incubated for 48 hrs by sulforhodamine B assay relative to control; type: functional; summary of the method: as §3
[14] = test system: DU-145; test: Antiproliferative activity against human DU-145 cells assessed as cell growth inhibition at 10 uM incubated for 48 hrs by sulforhodamine B assay relative to control; type: functional; summary of the method: as §2
[15] = test system: UO-31; test: Antiproliferative activity against human UO-31 cells assessed as cell growth inhibition at 10 uM incubated for 48 hrs by sulforhodamine B assay relative to control; type: functional; summary of the method: as §1
[16] = test system: NCI-H23; test: Antiproliferative activity against human NCI-H23 cells assessed as cell growth inhibition at 10 uM incubated for 48 hrs by sulforhodamine B assay relative to control; type: functional; summary of the method: as §1
[17] = test system: HL-60; test: Antiproliferative activity against human HL-60 cells assessed as cell growth inhibition at 10 uM incubated for 48 hrs by sulforhodamine B assay relative to control; type: functional; summary of the method: as §2
[18] = test system: HCT-15; test: Antiproliferative activity against human HCT-15 cells assessed as cell growth inhibition at 10 uM incubated for 48 hrs by sulforhodamine B assay relative to control; type: functional; summary of the method: as §2
[19] = test system: HOP-92; test: Antiproliferative activity against human HOP-92 cells assessed as cell growth inhibition at 10 uM incubated for 48 hrs by sulforhodamine B assay relative to control; type: functional; summary of the method: as §2
[20] = test system: MDA-MB-468; test: Antiproliferative activity against human MDA-MB-468 cells assessed as cell growth inhibition at 10 uM incubated for 48 hrs by sulforhodamine B assay relative to control; type: functional; summary of the method: as §1
[21] = test system: SR; test: Antiproliferative activity against human SR cells assessed as cell growth inhibition at 10 uM incubated for 48 hrs by sulforhodamine B assay relative to control; type: functional; summary of the method: as §1
[22] = test system: OVCAR-8; test: Antiproliferative activity against human OVCAR-8 cells assessed as cell growth inhibition at 10 uM incubated for 48 hrs by sulforhodamine B assay relative to control; type: functional; summary of the method: as §1
[23] = test system: PC-3; test: Antiproliferative activity against human PC-3 cells assessed as cell growth inhibition at 10 uM incubated for 48 hrs by sulforhodamine B assay relative to control; type: functional; summary of the method: as §1
[24] = test system: CCRF-CEM; test: Antiproliferative activity against human CCRF-CEM cells assessed as cell growth inhibition at 10 uM incubated for 48 hrs by sulforhodamine B assay relative to control; type: functional; summary of the method: as §3
[25] = test system: SK-MEL-5; test: Antiproliferative activity against human SK-MEL-5 cells assessed as cell growth inhibition at 10 uM incubated for 48 hrs by sulforhodamine B assay relative to control; type: functional; summary of the method: as §1
[26] = test system: LOX IMVI; test: Antiproliferative activity against human LOX IMVI cells assessed as cell growth inhibition at 10 uM incubated for 48 hrs by sulforhodamine B assay relative to control; type: functional; summary of the method: as §1
[27] = test system: K562; test: Antiproliferative activity against human K562 cells assessed as cell growth inhibition at 10 uM incubated for 48 hrs by sulforhodamine B assay relative to control; type: functional; summary of the method: as §1
[28] = test system: 786-0; test: Antiproliferative activity against human 786-0 cells assessed as cell growth inhibition at 10 uM incubated for 48 hrs by sulforhodamine B assay relative to control; type: functional; summary of the method: as §3
[29] = test system: HT-29; test: Antiproliferative activity against human HT-29 cells assessed as cell growth inhibition at 10 uM incubated for 48 hrs by sulforhodamine B assay relative to control; type: functional; summary of the method: as §1
[30] = test system: U-251; test: Antiproliferative activity against human U-251 cells assessed as cell growth inhibition at 10 uM incubated for 48 hrs by sulforhodamine B assay relative to control; type: functional; summary of the method: as §1
[31] = test system: UACC-62; test: Antiproliferative activity against human UACC-62 cells assessed as cell growth inhibition at 10 uM incubated for 48 hrs by sulforhodamine B assay relative to control; type: functional; summary of the method: as §1
[32] = test system: A549; test: Antiproliferative activity against human A549 cells assessed as cell growth inhibition at 10 uM incubated for 48 hrs by sulforhodamine B assay relative to control; type: functional; summary of the method: as §3
[33] = test system: SN12C; test: Antiproliferative activity against human SN12C cells assessed as cell growth inhibition at 10 uM incubated for 48 hrs by sulforhodamine B assay relative to control; type: functional; summary of the method: as §1
[34] = test system: ACHN; test: Antiproliferative activity against human ACHN cells assessed as cell growth inhibition at 10 uM incubated for 48 hrs by sulforhodamine B assay relative to control; type: functional; summary of the method: as §3
[35] = test system: SNB-19; test: Antiproliferative activity against human SNB-19 cells assessed as cell growth inhibition at 10 uM incubated for 48 hrs by sulforhodamine B assay relative to control; type: functional; summary of the method: as §1
[36] = test system: SF-268; test: Antiproliferative activity against human SF-268 cells assessed as cell growth inhibition at 10 uM incubated for 48 hrs by sulforhodamine B assay relative to control; type: functional; summary of the method: as §1
[37] = test system: EKVX; test: Antiproliferative activity against human EKVX cells assessed as cell growth inhibition at 10 uM incubated for 48 hrs by sulforhodamine B assay relative to control; type: functional; summary of the method: as §2
[38] = test system: MCF7; test: Antiproliferative activity against human MCF7 cells assessed as cell growth inhibition at 10 uM incubated for 48 hrs by sulforhodamine B assay relative to control; type: functional; summary of the method: as §1
[39] = test system: NCI-H322M; test: Antiproliferative activity against human NCI-H322M cells assessed as cell growth inhibition at 10 uM incubated for 48 hrs by sulforhodamine B assay relative to control; type: functional; summary of the method: as §1

Structure (SMILES)	inhibition at 10 µM [1]	inhibition at 10 µM [2]	inhibition at 10 µM [3]	inhibition at 10 µM [4]	inhibition at 10 µM [5]	logD at 1.417 h [7]	inhibition at 10 µM [8]	inhibition at 10 µM [9]	inhibition at 10 µM [10]	inhibition at 10 µM [11]	inhibition at 10 µM [12]	inhibition at 10 µM [15]	inhibition at 10 µM [17]	inhibition at 10 µM [18]	inhibition at 10 µM [19]	inhibition at 10 µM [21]	inhibition at 10 µM [22]	inhibition at 10 µM [23]	inhibition at 10 µM [24]	inhibition at 10 µM [25]	further results
c1csc(-c2cn3ccnc3c(-c3ccc4ncn(C5CCCCC5)c4c3)n2)c1	17.1%	21.1%	52.3%	30.8%	1.3%	1.38	10.8%	8.13%	4.89%	70.3%	13.2%	10.9%	26.6%	2.33%	32.5%	27.2%	9.34%	49.1%	46.4%	8.05%	inhibition at 10 µM [6]: 12.2%; inhibition at 10 µM [13]: 25%; inhibition at 10 µM [14]: 5.07%; inhibition at 10 µM [16]: 5.95%; inhibition at 10 µM [20]: 15.1%; inhibition at 10 µM [26]: 1.07%; inhibition at 10 µM [27]: 26.9%; inhibition at 10 µM [28]: 4.1%; inhibition at 10 µM [29]: 0.09%; inhibition at 10 µM [30]: 3.92%; inhibition at 10 µM [31]: 24.8%; inhibition at 10 µM [32]: 5.33%; inhibition at 10 µM [33]: 2.84%
FC(F)(F)c1cccc(-c2cn3ccnc3c(-c3ccc4ncn(C5CCCCC5)c4c3)n2)c1	1.55%	17.6%	32.1%	32.9%	4.38%	1.72	21.8%	4.58%	1.25%	52.1%	10.7%	22.5%	1.06%	0.36%	8.38%	15.6%	10.1%	36.5%	27.3%	4.32%	inhibition at 10 µM [34]: 0.3%; inhibition at 10 µM [35]: 2.24%; inhibition at 10 µM [36]: 3.3%; inhibition at 10 µM [26]: 3.45%; inhibition at 10 µM [37]: 4.79%; inhibition at 10 µM [27]: 21.5%; inhibition at 10 µM [29]: 6.41%; inhibition at 10 µM [30]: 5.93%; inhibition at 10 µM [38]: 19.9%; inhibition at 10 µM [39]: 5.83%; inhibition at 10 µM [31]: 4.33%; inhibition at 10 µM [32]: 5.15%; inhibition at 10 µM [33]: 8.3%
CCc1ccc(-c2cn3ccnc3c(-c3ccc4ncn(C5CCCCC5)c4c3)n2)cc1						1.66															
Cc1cccc(-c2cn3ccnc3c(-c3ccc4ncn(C5CCCCC5)c4c3)n2)c1						1.87															
